Compound activity deposited in PubChem by several laboratories.
bCat KO growth: beta-catenin-lacking colon tumor cell growth suppression; HCT116 beta-catenin knockout viability, CellTiter-Glo, 60 h; active compounds read low; viability, % at 10 µM; 140,000 compounds, 1.5% hits;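 active = viability at or under a set limit, the compound median less 4 SD, cut at about 6% in these data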;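 also: 0% = Hyamine 1622 control at 20 µM and 100% = untreated cell control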
PTEN del growth: PTEN-deleted cell growth suppression | AID 827 | HCT116 PTEN-null viability, CellTiter-Glo, 60 h; active compounds read low | 140,000 compounds, 1.2% hits | viability, % at 10 µM;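 active = viability at or below a set limit, 4 SD under the median of all tested compounds, cut at about 3.7% in these data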;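 also: PTEN knockout HCT116 line with beta catenin targeted HCT116 as companion control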
HUVEC inhibit: blocks proliferation of human endothelial cells | HUVEC proliferation, CellTiter-Glo luminescence, 72 h; active compounds read low | viability, % at 10 µM (by protocol) | 86,000 compounds, 1.1% hits;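 active = viability at or below 30%; inactive = viability above 30%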;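 also: 100% = median luminescence of DMSO-only cell control wells on each plate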
H69AR inhibit: blocks growth of human H69AR lung tumor cells; H69AR lung tumor viability, ATP luminescence, 72 h; active compounds read low; viability, % at 10 µM; 85,000 compounds, 6% hits;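 active = viability at or below 40%; inactive = viability above 40%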;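 also: multidrug resistant small cell line overexpressing MRP-1 efflux transporter; 100% = mean luminescence of untreated control wells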
Fibroblast inh: blocks proliferation of human lung fibroblasts; LL 47 human lung fibroblast viability, ATP luminescence; active compounds read low; viability, % at 10 µM; 85,000 compounds, 1.1% hits; AID 719;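 active = viability at or below 50% in the single dose screen; inactive = viability above 50%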;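 also: compound exposure lasted 72 h before the ATP readout; 100% = median luminescence of untreated cell-only wells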
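material = human LL 47 lung fibroblast cells | dosing = compounds added from tenfold dosing solution, 0.1% DMSO final | timing = overnight cell rest, 72 h compound treatment at 37 °C | measured by = CellTiter-Glo luminescence measuring cellular ATP | evaluation = % viability versus median cells-only luminescence | control set = cell-only wells, no compound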
Cav3 T inh: inhibitors of human Cav3.2 T-type calcium channel. AID 449739. Cav3.2-expressing cells, Fluo-4 calcium fluorescence FDSS; active compounds read low. O95180. B-score at 10 µM. 100,000 compounds, 4% hits;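 active = single-dose well whose peak fluorescence ratio is a statistical outlier from its plate by either plate-standardised score or position-corrected B-score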
Starred values were filed as active, the others as inactive; / = not tested or not shown. Shown are actives, neighbours in structure and some others; about 7.1% of the full set was active somewhere.

SMILES	bCat KO growth	PTEN del growth	HUVEC inhibit	H69AR inhibit	Fibroblast inh	Cav3 T inh
CCOC(=O)c1cccnc1NC(=O)c1ccccc1	104	105	/	/	/	/
CCOc1ccccc1OC(=O)c1ccco1	92	100	97	88	92	0.012
CCn1c(SCC(=O)Nc2oc(-c3ccccc3)c(-c3ccccc3)c2C#N)nnc1-c1ccncc1	93	97	101	103	98	-2
Cn1c(N)c(C(=O)COC(=O)CSc2ccc(Cl)cc2)c(=O)n(C)c1=O	98	98	/	/	/	/
O=C(C(c1ccccc1)c1ccccc1)N1CCC(c2nc(-c3ccccc3Cl)no2)CC1	93	81	70	78	106	-6.2*
CCCN(CCC)C1=CC(=[N+]2CCCC2)CC(C)(C)C1	12	11	/	/	/	/
CC(C)Cc1cc(C(=O)Nc2sc3c(c2C#N)CCC3)no1	90	100	100	67	104	0.044
Cc1cccc(NC2=C(NC(=O)c3ccccc3)C(=O)c3ccccc3C2=O)c1	3.6*	4	/	/	/	/
CC1=C(C)CS(=O)N(c2ccc(S(N)(=O)=O)cc2)C1 (stereo not drawn)	93	99	95	12*	69	-7.2*
Cc1ccc(-c2nnc(SCC(=O)N/N=C/c3ccc(C)s3)n2-c2ccccc2)cc1	105	106	/	/	/	/
c1ccc(COn2nnc3ccccc32)c(COn2nnc3ccccc32)c1	83	65	76	88	91	-4.8*
Cc1ccc(C(=O)C[n+]2ccc(-c3nnc4n3CCC4)cc2)cc1	95	108	/	/	/	/
COc1ccc(Cc2ccc(OC)c(N)c2)cc1N	84	101	82	29*	95	-1.9
O=C(CCCn1c(=S)[nH]c2cc3c(cc2c1=O)OCO3)N1CCN(c2ccc(Cl)cc2)CC1	31	42	95	67	92	-7.7*
CCOc1ccc(-c2ncncc2-c2ccc(OC)cc2)c(O)c1	86	92	94	88	99	-1.2
O=C(COc1ccc2ccccc2c1)NNC(=O)Cc1cccc2ccccc12	99	93	/	/	/	-0.32
CC1CCc2c(sc3ncn4c(SCC(=O)NCc5ccco5)nnc4c23)C1 (stereo not drawn)	62	72	88	10*	102	-4
O=C(O)/C=C1\NC(=O)c2ccccc21	99	116	/	/	/	-0.33
Cc1ccc(N(NC(=O)C(O)(c2ccccc2)c2ccccc2)C(=O)CCl)cc1	3.3*	3.4*	/	/	/	/
CNC(=O)CC(C(=O)O)c1ccc(OCC(C)C)cc1 (stereo not drawn)	110	94	94	104	109	/
CS(=O)(=O)N(CC(=O)N1CCN(c2cccc(Cl)c2)CC1)c1cccc(F)c1	85	84	94	85	97	-6.3*
Cc1ccc(CSC2=Nc3ccccc3C3=NC(CC(=O)NCc4ccco4)C(=O)N23)cc1 (stereo not drawn)	102	95	79	29*	101	0.029
O=C1C2C3C=CC(C3)C2C(=O)N1CNc1ccc(O)cc1 (stereo not drawn)	91	98	99	29*	102	0.13
O=C(c1cc(C2CC2)on1)N1CCN(C(c2ccccc2)c2ccccc2)CC1	91	94	/	/	/	-0.23
O=C1CCCCCN1Sc1ccccc1	22	10	69	3.0*	79	/
SMILES	bCat KO growth	PTEN del growth	HUVEC inhibit	H69AR inhibit	Fibroblast inh	Cav3 T inh
COc1cccc(N2CCN(Cc3nc(N)nc(Nc4ccccc4)n3)CC2)c1	79	93	90	79	97	-1.9
c1ccc(-c2nnc(CN3CCCc4ccccc43)o2)cc1	80	90	96	95	96	/
CC(OC(=O)CCc1nc2ccccc2c(=O)[nH]1)C(=O)c1ccc(C(C)(C)C)cc1 (stereo not drawn)	96	89	/	/	/	/
CCCSc1nnc(Sc2nnnn2-c2ccccc2)s1	9	6	7.6*	5.4*	52	/
CC(=O)N1C(=O)CC(C)N(C(C)=O)c2ccc([N+](=O)[O-])cc21 (stereo not drawn)	101	105	/	/	/	/
COc1ccc(Cn2c(CCC(=O)Nc3ccc(C)c(C)c3)nc3cccnc32)cc1	104	88	84	37*	105	-3.5*
